Data: ChEMBL document CHEMBL3808388 (J Med Chem, 2016)
Activity calls are given as the source filed them. No cut-off for these calls is given here.

Key:
Rhodopsin kinase GRK1 = biological target: T1, Rhodopsin kinase GRK1 (Homo sapiens, UniProt Q15835); experiment: Inhibition of GRK1 (unknown origin) using tubulin as substrate by SDS-PAGE method
T1 sequence (Q15835 whole entry): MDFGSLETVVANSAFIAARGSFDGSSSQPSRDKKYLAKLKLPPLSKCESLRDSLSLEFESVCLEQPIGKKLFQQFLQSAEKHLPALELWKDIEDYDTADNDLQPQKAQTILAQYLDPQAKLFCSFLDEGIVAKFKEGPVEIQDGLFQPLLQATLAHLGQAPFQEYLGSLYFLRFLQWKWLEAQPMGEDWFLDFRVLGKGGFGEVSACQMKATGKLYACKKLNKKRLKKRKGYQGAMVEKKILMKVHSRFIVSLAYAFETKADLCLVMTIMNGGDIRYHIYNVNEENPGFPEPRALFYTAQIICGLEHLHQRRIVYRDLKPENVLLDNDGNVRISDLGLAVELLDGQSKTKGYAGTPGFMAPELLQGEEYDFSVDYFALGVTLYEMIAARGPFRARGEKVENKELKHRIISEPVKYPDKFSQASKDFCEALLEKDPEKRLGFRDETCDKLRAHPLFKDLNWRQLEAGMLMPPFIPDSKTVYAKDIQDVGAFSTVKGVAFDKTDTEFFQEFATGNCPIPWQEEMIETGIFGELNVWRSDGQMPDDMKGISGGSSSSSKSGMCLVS

[1] = Inhibition of PKA (unknown origin) using CREBtide as substrate by ADP-Glo kinase assay; parameters: species or system Homo sapiens
Procedure, shortened: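 ADP-Glo luminescence assay following the manufacturer's protocol. Inhibition curves were fitted from luminescence. IC50s are averages of three separate experiments, each run in duplicate.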

[2] = biological target: T2, Rho-associated protein kinase 1 (Homo sapiens, UniProt Q13464); experiment: Inhibition of ROCK1 (unknown origin) by ADP-Glo kinase assay
Target sequence in this assay (Q13464 whole entry): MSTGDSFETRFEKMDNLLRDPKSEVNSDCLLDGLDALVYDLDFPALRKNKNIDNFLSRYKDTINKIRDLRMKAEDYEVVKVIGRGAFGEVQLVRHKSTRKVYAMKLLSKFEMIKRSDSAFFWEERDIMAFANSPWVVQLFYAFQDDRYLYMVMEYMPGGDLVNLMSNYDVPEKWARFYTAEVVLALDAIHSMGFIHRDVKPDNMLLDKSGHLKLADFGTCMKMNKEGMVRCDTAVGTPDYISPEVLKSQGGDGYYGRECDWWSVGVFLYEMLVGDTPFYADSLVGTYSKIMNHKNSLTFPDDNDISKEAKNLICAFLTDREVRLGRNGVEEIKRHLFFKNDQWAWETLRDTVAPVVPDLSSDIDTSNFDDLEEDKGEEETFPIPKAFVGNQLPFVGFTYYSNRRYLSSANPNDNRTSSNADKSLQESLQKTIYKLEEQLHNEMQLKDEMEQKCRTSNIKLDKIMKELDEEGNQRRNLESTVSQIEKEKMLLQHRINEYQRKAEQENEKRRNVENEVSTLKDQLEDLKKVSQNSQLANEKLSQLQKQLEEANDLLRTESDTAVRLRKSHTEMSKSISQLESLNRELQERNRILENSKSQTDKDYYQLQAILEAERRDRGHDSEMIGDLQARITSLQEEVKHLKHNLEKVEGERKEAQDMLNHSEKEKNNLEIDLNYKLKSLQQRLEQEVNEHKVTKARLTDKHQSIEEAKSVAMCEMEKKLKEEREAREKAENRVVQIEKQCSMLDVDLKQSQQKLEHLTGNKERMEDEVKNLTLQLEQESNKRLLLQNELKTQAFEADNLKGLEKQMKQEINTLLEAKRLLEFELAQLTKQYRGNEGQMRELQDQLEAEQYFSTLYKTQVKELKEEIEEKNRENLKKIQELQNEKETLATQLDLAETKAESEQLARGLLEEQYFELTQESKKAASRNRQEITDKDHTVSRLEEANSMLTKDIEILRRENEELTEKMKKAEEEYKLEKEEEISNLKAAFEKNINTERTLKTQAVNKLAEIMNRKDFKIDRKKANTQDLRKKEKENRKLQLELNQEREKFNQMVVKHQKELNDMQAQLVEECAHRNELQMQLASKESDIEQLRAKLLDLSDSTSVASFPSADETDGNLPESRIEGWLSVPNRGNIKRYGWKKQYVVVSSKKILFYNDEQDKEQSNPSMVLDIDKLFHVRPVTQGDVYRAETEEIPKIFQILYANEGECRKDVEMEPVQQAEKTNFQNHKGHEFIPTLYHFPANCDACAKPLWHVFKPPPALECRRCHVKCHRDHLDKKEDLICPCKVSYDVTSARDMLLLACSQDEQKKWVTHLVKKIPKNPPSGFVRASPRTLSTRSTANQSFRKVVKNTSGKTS

[3] = biological target: G protein-coupled receptor kinase 5 (Homo sapiens, UniProt P34947); experiment: Inhibition of GRK5 (unknown origin) using tubulin as substrate by SDS-PAGE method
[4] = biological target: T2, Rho-associated protein kinase 1; experiment: Inhibition of ROCK1 (unknown origin) at 10 uM by ADP-Glo kinase assay
Procedure, shortened: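 ADP-Glo luminescence assay following the manufacturer's protocol. Percent inhibition was read at a single 10 μM inhibitor concentration.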
Target sequence in this assay (Q13464 2-1354 limits assumed): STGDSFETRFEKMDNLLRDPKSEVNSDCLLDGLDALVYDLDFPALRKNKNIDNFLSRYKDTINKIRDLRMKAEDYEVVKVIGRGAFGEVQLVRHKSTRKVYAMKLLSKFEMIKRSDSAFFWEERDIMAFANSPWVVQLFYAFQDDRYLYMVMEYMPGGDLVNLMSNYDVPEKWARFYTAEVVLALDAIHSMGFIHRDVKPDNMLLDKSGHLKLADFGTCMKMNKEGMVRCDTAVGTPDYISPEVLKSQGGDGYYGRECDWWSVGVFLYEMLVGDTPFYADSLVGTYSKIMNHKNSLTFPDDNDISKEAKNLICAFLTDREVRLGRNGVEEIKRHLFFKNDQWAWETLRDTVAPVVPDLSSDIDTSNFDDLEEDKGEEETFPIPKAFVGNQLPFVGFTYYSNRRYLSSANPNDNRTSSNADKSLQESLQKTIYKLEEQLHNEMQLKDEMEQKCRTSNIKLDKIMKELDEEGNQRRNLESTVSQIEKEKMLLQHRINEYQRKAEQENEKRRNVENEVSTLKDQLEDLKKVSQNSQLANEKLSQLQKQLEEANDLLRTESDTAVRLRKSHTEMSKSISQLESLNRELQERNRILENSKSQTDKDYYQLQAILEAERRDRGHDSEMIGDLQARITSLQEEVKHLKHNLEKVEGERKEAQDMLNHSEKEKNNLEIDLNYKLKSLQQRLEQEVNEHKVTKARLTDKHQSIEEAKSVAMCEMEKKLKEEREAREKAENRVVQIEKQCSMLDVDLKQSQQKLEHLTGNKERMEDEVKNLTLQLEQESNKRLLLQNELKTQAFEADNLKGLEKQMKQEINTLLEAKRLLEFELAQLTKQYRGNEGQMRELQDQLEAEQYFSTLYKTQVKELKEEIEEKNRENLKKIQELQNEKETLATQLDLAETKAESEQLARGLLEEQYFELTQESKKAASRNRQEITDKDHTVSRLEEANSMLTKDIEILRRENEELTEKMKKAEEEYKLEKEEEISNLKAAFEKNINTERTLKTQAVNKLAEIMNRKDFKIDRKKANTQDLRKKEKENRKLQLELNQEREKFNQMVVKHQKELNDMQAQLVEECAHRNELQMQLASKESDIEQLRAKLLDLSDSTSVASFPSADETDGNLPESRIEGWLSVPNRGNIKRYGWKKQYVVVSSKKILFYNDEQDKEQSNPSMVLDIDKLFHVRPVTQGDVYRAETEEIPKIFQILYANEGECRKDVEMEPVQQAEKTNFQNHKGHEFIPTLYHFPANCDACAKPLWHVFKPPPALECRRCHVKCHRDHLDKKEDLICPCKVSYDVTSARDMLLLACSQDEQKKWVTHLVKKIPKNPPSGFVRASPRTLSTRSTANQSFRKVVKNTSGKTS

[5] = biological target: T3, Beta-adrenergic receptor kinase 1 (Mus musculus) (UniProt Q99MK8); experiment: Inhibition of GRK2 in C57BL/6 mouse cardiomyocytes assessed as increase in contractility at 0.5 uM preincubated for 10 mins followed by beta adrenergic receptor agonist isoproterenol addition for 2 mins; assay type: cell-based
T3 sequence (whole entry): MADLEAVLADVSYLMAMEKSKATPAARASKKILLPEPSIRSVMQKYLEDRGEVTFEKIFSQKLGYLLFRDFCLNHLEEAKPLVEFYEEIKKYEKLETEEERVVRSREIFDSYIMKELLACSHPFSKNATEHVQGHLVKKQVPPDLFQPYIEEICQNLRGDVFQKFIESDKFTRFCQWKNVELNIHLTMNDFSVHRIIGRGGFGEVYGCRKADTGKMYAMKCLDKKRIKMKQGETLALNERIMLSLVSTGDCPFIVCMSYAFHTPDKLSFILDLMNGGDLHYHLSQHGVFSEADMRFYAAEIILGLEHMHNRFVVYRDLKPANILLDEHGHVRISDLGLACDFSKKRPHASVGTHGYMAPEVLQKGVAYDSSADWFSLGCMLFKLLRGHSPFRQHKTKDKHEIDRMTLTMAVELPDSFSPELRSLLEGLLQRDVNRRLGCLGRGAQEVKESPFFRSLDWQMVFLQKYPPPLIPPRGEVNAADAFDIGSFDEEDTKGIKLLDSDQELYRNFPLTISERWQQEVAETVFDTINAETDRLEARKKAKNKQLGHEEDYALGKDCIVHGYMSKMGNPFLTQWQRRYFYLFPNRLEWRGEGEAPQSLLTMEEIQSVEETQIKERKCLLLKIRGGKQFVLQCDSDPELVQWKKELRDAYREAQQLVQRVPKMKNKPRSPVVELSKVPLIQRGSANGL

[6] = biological target: T3, Beta-adrenergic receptor kinase 1 (Mus musculus); experiment: Inhibition of GRK2 in C57BL/6 mouse cardiomyocytes assessed as increase in contractility at 1 uM preincubated for 10 mins followed by beta adrenergic receptor agonist isoproterenol addition for 2 mins; assay type: cell-based

Chain of G protein-coupled receptor kinase 5 (P34947 whole entry): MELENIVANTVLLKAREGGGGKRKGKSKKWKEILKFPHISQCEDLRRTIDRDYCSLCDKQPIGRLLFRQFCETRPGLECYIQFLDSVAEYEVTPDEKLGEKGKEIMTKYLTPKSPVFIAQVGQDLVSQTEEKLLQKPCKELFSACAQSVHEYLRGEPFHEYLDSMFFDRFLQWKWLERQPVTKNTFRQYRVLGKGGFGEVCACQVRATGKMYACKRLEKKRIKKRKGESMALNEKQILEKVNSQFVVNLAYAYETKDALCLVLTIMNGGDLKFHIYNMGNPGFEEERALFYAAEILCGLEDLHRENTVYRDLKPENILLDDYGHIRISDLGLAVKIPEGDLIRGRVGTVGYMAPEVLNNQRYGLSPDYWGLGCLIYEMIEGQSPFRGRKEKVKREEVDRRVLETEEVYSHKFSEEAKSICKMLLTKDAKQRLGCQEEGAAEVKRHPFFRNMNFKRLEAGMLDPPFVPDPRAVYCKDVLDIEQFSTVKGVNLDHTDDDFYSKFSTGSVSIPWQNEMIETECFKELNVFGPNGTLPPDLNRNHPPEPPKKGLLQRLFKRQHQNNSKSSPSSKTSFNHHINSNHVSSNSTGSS

Row | Structure (SMILES) | IC50 (Rhodopsin kinase GRK1) [µM] | IC50 [1] [µM] | IC50 [2] [µM] | IC50 [3] [µM] | inhibition [4] [%] | Activity [5] | Activity [6]
1 | CNC(=O)c1cc(C2NC(=O)NC(C)=C2C(=O)Nc2ccc3[nH]ncc3c2)ccc1F (stereo unspecified) | > 100 | > 100 | 0.56 | > 100 |  |  | 
2 | COc1ccc(CNC(=O)c2cc(C3NC(=O)NC(C)=C3C(=O)Nc3ccc4[nH]ncc4c3)ccc2F)cc1 (stereo unspecified) | > 100 | > 100 |  | 8.1 |  |  | 
3 | CC1=C(C(=O)Nc2ccc3[nH]ncc3c2)C(c2ccc(F)c(C(=O)NCc3nccc4ccccc34)c2)NC(=O)N1 (stereo unspecified) |  |  | 0.012 | 1.8 |  |  | 
4 | CC1=C(C(=O)Nc2ccc3[nH]ncc3c2)C(c2ccc(F)c(C(=O)NCc3c(Cl)cccc3Cl)c2)NC(=O)N1 (stereo unspecified) | > 100 | > 100 |  | > 100 |  |  | 
5 | COc1cccc(OC)c1CNC(=O)Cc1cc(C2NC(=O)NC(C)=C2C(=O)Nc2ccc3[nH]ncc3c2)ccc1F (stereo unspecified) | > 100 | > 100 |  | > 100 |  |  | 
6 | CC1=C(C(=O)Nc2ccc3[nH]ncc3c2)C(c2ccc(F)c(C(=O)O)c2)NC(=O)N1 (stereo unspecified) | > 100 | 78.1 | 0.19 |  |  |  | 
7 | CC1=C(C(=O)Nc2ccc3[nH]ncc3c2)C(c2ccc(F)c(C(=O)NCc3cccc(F)c3)c2)NC(=O)N1 (stereo unspecified) | 11.9 | > 100 |  |  |  |  | 
8 | CC1=C(C(=O)Nc2ccc3[nH]ncc3c2)C(c2ccc(F)c(C(=O)NCCc3ccncc3)c2)NC(=O)N1 (stereo unspecified) | > 100 | > 100 | 0.084 |  |  |  | 
9 | Fc1ccc([C@@H]2CCNC[C@H]2COc2ccc3c(c2)OCO3)cc1 [PAROXETINE] |  | > 100 |  |  | 10 |  | 
10 | CC1=C(C(=O)N(C)c2ccc3[nH]ncc3c2)C(c2ccc(F)c(C(=O)NCc3c(C)cccc3C)c2)NC(=O)N1 (stereo unspecified) | > 100 | > 100 | 2.1 |  |  |  | 
11 | COc1ccccc1CNC(=O)c1cc(C2NC(=O)NC(C)=C2C(=O)Nc2ccc3[nH]ncc3c2)ccc1F (stereo unspecified) | 16 | > 100 |  | 2.3 |  |  | 
12 | CC1=C(C(=O)Nc2ccc3c(c2)OCO3)C(c2ccc(F)c(C(=O)NCc3ccccn3)c2)NC(=O)N1 (stereo unspecified) | > 100 | > 100 |  | > 100 |  |  | 
13 | CC1=C(C(=O)Nc2ccc3[nH]ncc3c2)C(c2ccc(F)c(C(=O)NCc3c(F)cccc3F)c2)NC(=O)N1 (stereo unspecified) | > 100 | > 100 | 0.11 | 5 |  | Active | 
14 | CC1=C(C(=O)Nc2ccc3[nH]ncc3c2)C(c2ccc(F)c(C(=O)NCc3c(C(F)(F)F)cccc3C(F)(F)F)c2)NC(=O)N1 (stereo unspecified) | > 100 | > 100 |  | > 100 | 22 |  | 
15 | COc1cccc(CNC(=O)c2cc(C3NC(=O)NC(C)=C3C(=O)Nc3ccc4[nH]ncc4c3)ccc2F)c1 (stereo unspecified) | > 100 | > 100 |  | 3.8 |  |  | 
16 | CC1=C(C(=O)Nc2ccc3[nH]ncc3c2)C(c2ccc(F)c(C(=O)NCc3cc(C(F)(F)F)cc(C(F)(F)F)c3)c2)NC(=O)N1 (stereo unspecified) | > 100 | > 100 |  | > 100 |  |  | 
17 | CCCn1c(CNc2cccc(C(=O)NCc3c(F)cccc3F)c2)nnc1-c1ccncn1 | 9 |  |  | 2.2 | 10 |  | 
18 | CC1=C(C(=O)Nc2ccc3[nH]ncc3c2)C(c2ccc(F)c(C(=O)NCCc3ccccn3)c2)NC(=O)N1 (stereo unspecified) | > 100 | > 100 |  | 6.2 |  |  | 
19 | CC1=C(C(=O)Nc2ccc3[nH]ncc3c2)C(c2ccc(F)cc2)NC(=O)N1 (stereo unspecified) [GSK-180736A] | > 100 |  | 0.1 |  |  |  | Active
20 | COc1cccc(OC)c1CNC(=O)c1cc(C2NC(=O)NC(C)=C2C(=O)Nc2ccc3[nH]ncc3c2)ccc1F (stereo unspecified) | > 100 | > 100 |  | > 100 | 0 | Active | 
21 | CC1=C(C(=O)Nc2ccc3[nH]ncc3c2)C(c2ccc(F)c(CC(=O)NCc3c(C(F)(F)F)cccc3C(F)(F)F)c2)NC(=O)N1 (stereo unspecified) | > 100 | > 100 |  | > 100 |  |  | 
22 | CC1=C(C(=O)Nc2ccc3[nH]ncc3c2)C(c2ccc(F)c(C(=O)NCCc3c(C)cccc3C)c2)NC(=O)N1 (stereo unspecified) | > 100 | > 100 |  |  |  |  | 
23 | CC1=C(C(=O)Nc2ccc3[nH]ncc3c2)C(c2ccc(F)c(CC(=O)NCc3c(C)cccc3C)c2)NC(=O)N1 (stereo unspecified) | > 100 | > 100 |  |  |  |  | 
24 | CC1=C(C(=O)Nc2ccc3[nH]ncc3c2)C(c2ccc(F)c(C(=O)NCc3ccccn3)c2)NC(=O)N1 (stereo unspecified) | 3.9 | > 100 |  |  |  | Active | 
25 | CC1=C(C(=O)Nc2ccc3[nH]ncc3c2)C(c2ccc(F)c(C(=O)NCc3ncccc3C)c2)NC(=O)N1 (stereo unspecified) | > 100 | > 100 |  |  |  |  | 
26 | CC1=C(C(=O)Nc2ccc3[nH]ncc3c2)C(c2ccc(F)c(C(=O)NCc3c(C)cccc3C)c2)NC(=O)N1 (stereo unspecified) | > 100 | > 100 |  |  |  |  | Active
27 | CC1=C(C(=O)Nc2ccc3[nH]ncc3c2)C(c2ccc(F)c(C(=O)NCc3ccccc3)c2)NC(=O)N1 (stereo unspecified) | 71 | > 100 |  | 4.7 |  |  | 
